Data set [1] can be described thus: Compound evaluated for the partition coefficient (PC). The settings on record: octanol/water. The class given is physicochemical. A digest of the protocol:
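Octanol/phosphate buffer (0.1 M, pH 7.4) partition, equal volumes, stirred 1 h at room temperature. Nitroimidazole concentration in each phase measured spectrophotometrically.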

Data set [2] can be described thus: Compound evaluated in vitro for the dose required to kill 50% of chinese hamster cells measured by colony formation […]. The class given is functional. The settings on record: Cricetulus griseus, read-out: ED50 (the source's name). In short, it runs like this:
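Chinese hamster V-79 cells, about 200 per dish, attached 2 h in MEM + 15% fetal calf serum. Exposed to a range of drug concentrations for 2 h at 37 °C, in air or hypoxia (95% N2/5% CO2 purge, 90 min). Drug then replaced by fresh medium, 6-day incubation, colonies stained with methylene blue and counted. ED50 read from concentration vs. percent survival graphs.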

A short description of data set [3]: Evaluated for sensitizer enhancement ratio determined by dividing the D0 value from the control radiation survival curve by the […] from the radiation survival curve in the presence at a concentration of 0.25 mM. The class given is functional. A digest of the protocol: (§1)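 Hypoxic asynchronous V-79 monolayers in sealed containers (95% N2/5% CO2 purge) with drug present. Irradiated at room temperature by linear accelerator, 180 rad/min, 400–2400 rad, for full survival curves by colony formation. SER is the D0 of hypoxic control cells divided by the D0 of hypoxic drug-treated cells. Drug given at maximum nontoxic 2-h concentration, up to 1 mM.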

A short description of data set [4]: Evaluated for sensitizer enhancement ratio determined by dividing the D0 value from the control radiation survival curve by the […] from the radiation survival curve in the presence at a concentration of 0.5 mM. The class given is functional. A digest of the protocol: as §1
A short description of data set [5]: Evaluated for sensitizer enhancement ratio determined by dividing the D0 value from the control radiation survival curve by the […] from the radiation survival curve in the presence at a concentration of 1.0 mM.
A short description of data set [6]: Evaluated for sensitizer enhancement ratio determined by dividing the D0 value from the control radiation survival curve by the […] from the radiation survival curve in the presence at a concentration of 0.05 mM. Format: functional. In short, it runs like this: as §1
A short description of data set [7]: Evaluated for sensitizer enhancement ratio determined by dividing the D0 value from the control radiation survival curve by the […] from the radiation survival curve in the presence at a concentration of 0.1 mM. The class given is functional. A digest of the protocol:
as §1

Data set [8] can be described thus: Evaluated for sensitizer enhancement ratio determined by dividing the D0 value from the control radiation survival curve by the […] from the radiation survival curve in the presence at a concentration of 0.025 mM. The class given is functional. In short, it runs like this:
as §1

Data set [9] can be described thus: Evaluated for sensitizer enhancement ratio determined by dividing the D0 value from the control radiation survival curve by the […] from the radiation survival curve in the presence at a concentration of 1.0 mM. Format: functional. A digest of the protocol: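 V-79 Chinese hamster asynchronous monolayers in MEM with 15% fetal calf serum. Cells made hypoxic in sealed containers purged with 95% N2/5% CO2 for 90 min, drug exposure 2 h. Irradiated at room temperature by linear accelerator at 180 rad/min, 400–2400 rad. Colonies counted after 6 days at 37 °C. SER = D0 of hypoxic controls / D0 of hypoxic drug-treated cells.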

As to `O=C(Cn1cnc([N+](=O)[O-])c1I)NCc1cccnc1`, the PC in [1] is 2.9. Moreover, in data set [2], the EC50 turned out to be 650 µM. Moreover, in data set [3], the Ratio came out at 1.5.

In turn, `Cn1cnc(I)c1[N+](=O)[O-]` gave a PC in data set [1] of 19.4. Moreover, in [2], the EC50 is 820 µM. For the same compound, the Ratio in data set [4] was 2.4.

For `O=C(Cn1cnc([N+](=O)[O-])c1I)NCc1ccc[n+]([O-])c1`, in data set [5], the Ratio was determined as 1.2. For the same compound, the PC in data set [1] is on record as 0.04. Besides, in [2], the EC50 is more than 1000 µM.

As for `Cn1cnc([N+](=O)[O-])c1I`, the PC in [1] is 10.1. In addition, the EC50 in [2] was determined as 140 µM. The Ratio in data set [6] was found to be 2.5.

The compound `O=C(Cn1cnc(I)c1[N+](=O)[O-])NCc1cccnc1` showed a PC in data set [1] of 7.6. Further, in data set [2], the EC50 is 180 µM. In addition, the Ratio in data set [7] was 1.7.

In data set [1], `COCC(O)Cn1cnc(I)c1[N+](=O)[O-]` (stereo not given) returned a PC of 7.8. Further, the EC50 in data set [2] was 480 µM. The Ratio in data set [7] was 1.4.

`CCOC(=O)Cn1cnc(I)c1[N+](=O)[O-]` yielded a PC in [1] of 8.6. Also, the EC50 in data set [2] was 180 µM. The Ratio in data set [7] was found to be 1.8.

Consider `CCOC(=O)Cn1cnc([N+](=O)[O-])c1I`, for which, in data set [8], the Ratio was determined as 1.7. This compound also showed a PC in data set [1] of 3.7. In addition, in data set [2], the EC50 was found to be 60 µM.

`COCC(O)Cn1cnc([N+](=O)[O-])c1I` (stereo not given) returned a PC in [1] of 2.6. For the same compound, the EC50 in data set [2] was found to be 170 µM. Further, the Ratio in data set [7] was 1.6.

Turning to `O=[N+]([O-])c1[nH]cnc1I`, the Ratio in data set [9] was determined as 1.1. This compound also showed a PC in data set [1] of 1.9. Also, the EC50 in data set [2] was more than 1000 µM.

Values taken from ChEMBL document CHEMBL1122926, “Potential radiosensitizing agents. 7. 4(5)-Iodo-5(4)-nitroimidazole derivatives” (J Med Chem, 1985).
